Test results reported in ChEMBL document CHEMBL3769305, “Glucose-functionalized amino-OPEs as biocompatible photosensitizers in PDT” (Eur J Med Chem, 2016).
Calls of active or inactive are those of the source. The calls are words filed in the database; no cut-off is given here.

Columns and labels:
[1] = Drug uptake in endoplasmic reticulum of human HeLa cells at 1 uM after 6 hrs by ER-tracker dye-based fluorescence microscopy; type: ADME, cell-based
Method in brief: (§1)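 Cells grown on glass coverslips were incubated with 1×10^-6 M photosensitizer for 6 h at 37 °C, washed twice in PBS and imaged live by fluorescence microscopy. Organelle probes (ER-Tracker, ex 374/em 430 nm; NBD-Golgi, ex 466/em 536 nm) were applied for 30 min at the supplier's concentrations, and their patterns were compared with the compound signal.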

[2] = Drug uptake in golgi apparatus of human HaCaT cells at 1 uM after 6 hrs by NBD dye-based fluorescence microscopy; type: ADME, cell-based; method in brief: as §1
[3] = Drug uptake in golgi apparatus of human HeLa cells at 1 uM after 6 hrs by NBD dye-based fluorescence microscopy; type: ADME, cell-based; method in brief: as §1
[4] = Dark toxicity against human Hep2 cells assessed as cell survival at 5 uM incubated for 6 hrs measured after 24 hrs by MTT assay; type: cell-based, HEp-2; details: read-out: Survival
Method in brief: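 Cells (HaCaT and HeLa in DMEM, HEp-2 in RPMI, each with 10% FBS, at 37 °C and 5% CO2) were treated at 60–70% confluence. The compound was added from a 10^-3 M DMSO stock in medium with 1% FBS (final DMSO <0.5%) at 3·10^-6 to 2.5·10^-5 M and kept in the dark (6 h per table footnote, 18 h per methods). After 24 h, MTT at 50 µg/mL for 4 h, read at 542 nm as % of control OD.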

HeLa [5] = experiment: Phototoxicity against human HeLa cells assessed as cell lethality at 3 to 250 uM incubated for 6 hrs followed by UV irradiation at 1 J/cm'2 measured after 24 hrs by MTT assay; type: functional
Method in brief: (§2)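 Cultures at 60–70% confluence were loaded with the photosensitizer for 6 h in medium with 1% FBS and <0.5% DMSO. Medium was then replaced and cells were irradiated with UVA (300–400 nm, 15.9 W/m² at 10 cm), then washed and kept in complete medium for 24 h. Survival was read by MTT (50 µg/mL, 4 h, 542 nm) as % of untreated control OD.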

[6] = Phototoxicity against human Hep2 cells assessed as cell lethality at 3 to 250 uM incubated for 6 hrs followed by UV irradiation at 1 J/cm'2 measured after 24 hrs by MTT assay; type: functional, HEp-2; method in brief: as §2
HaCaT [7] = experiment: Induction of cell morphological changes in human HaCaT cells assessed as cytoplasmic retraction at 3 to 5 uM after 24 hrs by Hoechst 33258 staining-based phase contrast microscopy in presence of UVA light
HaCaT [8] = experiment: Induction of cell morphological changes in human HaCaT cells assessed as cell elongation at 3 to 5 uM after 24 hrs by Hoechst 33258 staining-based phase contrast microscopy in presence of UVA light
HeLa [9] = experiment: Induction of cell morphological changes in human HeLa cells assessed as cellular stretching at 3 to 5 uM after 24 hrs by Hoechst 33258 staining-based phase contrast microscopy in presence of UVA light; type: functional
HeLa [10] = experiment: Induction of cell morphological changes in human HeLa cells assessed as cytoplasmic vacuolization at 3 to 5 uM after 24 hrs by Hoechst 33258 staining-based phase contrast microscopy in presence of UVA light; type: functional
HEp-2 [11] = experiment: Induction of cell morphological changes in human Hep2 cells assessed as cytoplasmic retraction at 3 to 5 uM after 24 hrs by Hoechst 33258 staining-based phase contrast microscopy in presence of UVA light; type: functional
HEp-2 [12] = experiment: Induction of cell morphological changes in human Hep2 cells assessed as cellular stretching at 3 to 5 uM after 24 hrs by Hoechst 33258 staining-based phase contrast microscopy in presence of UVA light; type: functional
HEp-2 [13] = experiment: Induction of apoptotic morphological changes in human Hep2 cells at LD50 after 24 hrs by Hoechst 33258 staining-based fluorescence microscopy in presence of UVA light; type: functional, cell-based
HEp-2 [14] = experiment: Induction of necrotic morphological changes in human Hep2 cells at LD50 after 24 hrs by Hoechst 33258 staining-based fluorescence microscopy in presence of UVA light; type: functional, cell-based
HaCaT [15] = experiment: Induction of apoptosis in human HaCaT cells at LD50 after 24 hrs by acridine orange/ethidium bromide staining-based assay in presence of 0.25 to 0.5 J/cm'2 UVA light; type: cell-based
HeLa [16] = experiment: Induction of apoptosis in human HeLa cells at LD50 after 24 hrs by acridine orange/ethidium bromide staining-based assay in presence of 0.25 to 0.5 J/cm'2 UVA light; type: functional, cell-based
HaCaT [17] = experiment: Induction of necrosis in human HaCaT cells at LD50 after 24 hrs by acridine orange/ethidium bromide staining-based assay in presence of 0.25 to 0.5 J/cm'2 UVA light; type: cell-based
HEp-2 [18] = experiment: Induction of necrosis in human Hep2 cells at LD50 after 24 hrs by acridine orange/ethidium bromide staining-based assay in presence of 0.25 to 0.5 J/cm'2 UVA light; type: functional, cell-based
Method in brief: (§3)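 Cells (HaCaT, HeLa in DMEM; HEp-2 in RPMI; 10% FBS) at 60–70% confluence were incubated 6 h with 3·10^-6 M photosensitizer (DMSO stock diluted in medium with 1% FBS, final DMSO <0.5%). Medium was replaced and cells were given 0.25 J/cm² UVA (300–400 nm). 24 h later, cells were stained live with 50 µg/ml AO plus 50 µg/ml EtBr in PBS. Within 15 min, 200 cells per condition were scored as living, rounded, apoptotic or necrotic.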

HEp-2 [19] = experiment: Phototoxicity against human Hep2 cells assessed as appearance of rounded cells at LD50 after 24 hrs by acridine orange/ethidium bromide staining-based assay in presence of 0.25 to 0.5 J/cm'2 UVA light; type: functional, cell-based; method in brief: as §3
HEp-2 [20] = experiment: Induction of microtubule disruption in human Hep2 cells assessed as appearance of extrapoles at LD50 after 24 hrs by immunofluorescence assay in presence of UVA light; type: cell-based
[21] = Induction of microtubule disruption in human HeLa cells assessed as abnormality in chromosome distribution at LD50 after 24 hrs by immunofluorescence assay in presence of UVA light; type: cell-based
[22] = Induction of microtubule disruption in human Hep2 cells assessed as abnormality in chromosome distribution at LD50 after 24 hrs by immunofluorescence assay in presence of UVA light; type: cell-based; details: HEp-2
HEp-2 [23] = experiment: Induction of microtubule disruption in human Hep2 cells assessed as increase in altered metaphase at LD50 after 24 hrs by immunofluorescence assay in presence of UVA light; type: cell-based
[24] = Induction of microtubule disruption in human HaCaT cells assessed as increase in altered metaphase at LD50 after 24 hrs by immunofluorescence assay in presence of UVA light; type: cell-based
HEp-2 [25] = experiment: Induction of cell morphological changes in human Hep2 cells assessed as appearance of rounded cells at 3 to 5 uM after 24 hrs by Hoechst 33258 staining-based phase contrast microscopy in presence of UVA light; type: functional
HeLa [26] = experiment: Induction of cell morphological changes in human HeLa cells assessed as appearance of rounded cells at 3 to 5 uM after 24 hrs by Hoechst 33258 staining-based phase contrast microscopy in presence of UVA light; type: functional

Row | SMILES | Drug uptake [1] | Drug uptake [2] | Drug uptake [3] | viability at 6 h, 5 µM [4] [%] | mortality (HeLa [5]) [%] | mortality [6] [%] | Activity (HaCaT [7]) | Activity (HaCaT [8]) | Activity (HeLa [9]) | Activity (HeLa [10]) | Activity (HEp-2 [11]) | Activity (HEp-2 [12]) | Activity (HEp-2 [13]) | Activity (HEp-2 [14]) | Activity (HaCaT [15]) | Activity (HeLa [16]) | Activity (HaCaT [17]) | Activity (HEp-2 [18]) | Activity (HEp-2 [19]) | Activity (HEp-2 [20]) | other results
1 | COc1cc(C#Cc2ccc(C#Cc3cc(OC)c(C#CCO[C@@H]4O[C@H](CO)[C@@H](O)[C@H](O)[C@H]4O)cc3OC)c(N(C)C)c2)c(OC)cc1C#CCO[C@@H]1O[C@H](CO)[C@@H](O)[C@H](O)[C@H]1O | Active | Active | Active | 96.3 | >50 | >50 | Toxic | Toxic | Active | Active | Active | Active | Active | Active | Toxic | Active | Toxic | Active | Active | Active | Activity [21]: Active; Activity [22]: Active; Activity (HEp-2 [23]): Active; Activity [24]: Non-toxic; Activity (HEp-2 [25]): Active; Activity (HeLa [26]): Active
2 | COc1cc(C#Cc2ccc(C#CCO[C@@H]3O[C@H](CO)[C@@H](O)[C@H](O)[C@H]3O)cc2N(C)C)c(OC)cc1C#Cc1ccc(C#CCO[C@@H]2O[C@H](CO)[C@@H](O)[C@H](O)[C@H]2O)cc1N(C)C | Active | Active | Active | 95.7 | >50 | >50 | Toxic | Toxic | Active | Active | Active | Active | Active | Active | Toxic | Active | Toxic | Active | Active | Active | Activity [21]: Active; Activity [22]: Active; Activity (HEp-2 [23]): Active; Activity [24]: Non-toxic; Activity (HEp-2 [25]): Active; Activity (HeLa [26]): Active
